# Assay results reported in the EternaBench riboswitch data.
# Tested on: MS2 coat protein
# Experiment: apparent Kd, MS2 coat protein; higher = weaker binding; RNA-MaP array; FMN 200 µM where present
# In short: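 The apparent Kd comes from binding curves fitted cluster by cluster, filtered, and summarised as a median. Those curves followed SNAP-549-labelled MS2 coat protein from 0.7 or 1.5 nM, doubling to 3 µM, on Illumina sequencing-chip clusters where stalled E. coli RNA polymerase had transcribed the designs, without and then with constant ligand. The buffer was 100 mM Tris-HCl pH 7.5, 80 mM KCl, 4 mM MgCl2, BSA, DTT, yeast tRNA and Tween-20, and green signal was normalised to red-channel RNA signal and control-cluster median Fmax.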
# [1] = designed as: ON switch for flavin mononucleotide, no ligand
# [2] = ligand present: flavin mononucleotide, designed as: ON switch for flavin mononucleotide
# [3] = designed as: OFF switch for flavin mononucleotide, no ligand
# [4] = ligand present: flavin mononucleotide, designed as: OFF switch for flavin mononucleotide
Sequence,apparent Kd [1] [nM],apparent Kd [2] [nM],apparent Kd [3] [nM],apparent Kd [4] [nM]
AAAAAAAAAACAUAGGAUAUCCGGGCCGGGACAUGAGGAUCACCCAUGUCAAAAAAAAUUGGCCCGGAGAAGGAUGAAAAAAAAAA,15.5,14.9,–,–
AAAAAAAAAAGAGAGGAUAUCCAAAAAAAAACAUGAGGAUCACCCAUGUAAAAAAAAAAAAAAUGGGAGAAGGCUCAAAAAAAAAA,89.7,23.2,–,–
AAAAAAAAAAGUCAGGAUAUACAAAUUUUUACAUGAGGAUCACCCAUGUUAAGGAAAAAAAAAAAGUAGAAGGGACAAAAAAAAAA,27.3,17.6,–,–
AAAAAACAAGGAUAUACGGAUGAAGAUUGUCUUAAUUUUUGACAUGAGGAUCACCCAUGUAGAAGGUGUUAAAA,–,–,198,342
AAAAAACAUGAGGAUCACCCAUGUAAGGAUAUGCGAAAAAAAAAAAAAAAAAAAAAAAGCAGAAGGUACAAAAA,–,–,99.1,94.9
AAAAAACAUGAGGAUCACCCAUGUAAUACAACGUCAGGAUAUUGAUUUUAUUAUGUAUUGCAAGAAGGGACUUGUA,72.1,25.4,–,–
AAAAAACAUGAGGAUCACCCAUGUCAGGAUAUCCGAAAAAAAAAAAAAAAAAAAAAAAGGAGAAGGGACAAAAA,–,–,100,83.8
AAAAAACAUGAGGAUCACCCAUGUGAGGAUAUCUGAAAAAAAAAAAAAAAAAAGAAAAAGAGAAGGCGCAAAGA,–,–,124,65.2
AAAAAACAUGAGGAUCACCCAUGUGAGGAUAUGACUUAAAUAAAGAAAGAAGAAAUAGUCAGAAGGCACAAAUA,–,–,54.5,70.4
AAAAAGUCAGGAUAUAUCAAAGCCUAUGAAAGUGGGAAAGGGUAGAAGGGACAUGAGGAUCACCCAUGUAAAAA,–,–,52,50.3
AAAAAGUCAGGAUAUCGAAAAAAAAAAAAAAAAAAAAAAAACGAGAAGGGACAUGAGGAUCACCCAUGUAAAAA,–,–,63.7,69.6
AAAAAGUGAGGAUAUACAUGAGGAUCACCCAUGUGAAAUCGGAAAAAAAAGGAAAAAAGUAGAAGGCACAAAAA,–,–,24.2,24.3
AAAAAGUGAGGAUAUACGAAAAAAAAAAAAAAAAAAGGUGAACAUGAGGAUCACCCAUGUAGAAGGCACAAAAA,–,–,311,243
AAAAAGUGAGGAUAUCGAAAAAAAAAAAAAAAAAAAAAAAACGAGAAGGCACAUGAGGAUCACCCAUGUAAAAA,–,–,35.8,44.9
AAAAAGUGAGGAUAUGCUGCUCGUCACUUGCGUGAUGAGUAGCAGAAGGCACAUGAGGAUCACCCAUGUAAAGA,–,–,39,49.7
AAAACACAUGAGGAUCACCCAUGUGAGGAUAUGUCCAUGCUCGGCAAACCGGGCAUGGACAGAAGGCACAUAAA,–,–,45,46.7
AAAACAUACCGAGGAUAUUCAUUUAAUAAAUAAACAUGAGGAUCACCCAUGUGGCAAAAGCCUAGGGAGAAGGCGGAAUGCUAA,33.4,26.5,–,–
AAAACAUGAGGAUCACCCAUGUAAAGAUCGGAAAGUUAGAGUGAGGAUAUACAAAAUUUUAUAUAGUAGAAGGCACUGGGUACA,34.6,33.5,–,–
AAAACAUGAGGAUCACCCAUGUAAAGAUCGGUUAAUGAAAGUGAGGAUAUACAAAAUUUUAUAGAGUAGAAGGCACUGGGUACA,28.7,30.1,–,–

Sequence,apparent Kd [1] [nM],apparent Kd [2] [nM],apparent Kd [3] [nM],apparent Kd [4] [nM]
AAAACAUGAGGAUCACCCAUGUAUAGAUCGGUUAAUAGAAGUGAGGAUAUGCUUAAAAUAAGGUAGCAGAAGGCACUGGGUACA,23.9,25.1,–,–
AAAACAUGAGGAUCACCCAUGUUUAGAUCGGUCGAUAGAGGUGAGGAUAUACUAAGUUAAGGCUGGUAGAAGGCACUGGGUACA,62.4,42,–,–
AAAACCUCAUGAGGAUAUCCAACAUGAGGAUCACCCAUGUUAGUCUCAGUACCAGGUACUAGAGAGGAGAAGGCAUGCCAGGGC,78.6,27.5,–,–
AAAACGGCGCGUCCCGCACCAACUACAGAAGGCCAACAUGAGGAUCACCCAUGUACAAACUAGAUGGAGGAUAUGUAGGUUCUA,6.76,4.63,–,–
AAAAGAAUAAAAGGAUAUAGGAAAGGAAGUGUACUAGAAGGUUUGUUAACAUGAGGAUCACCCAUGUGCUCAGACACAGGGUGC,–,–,124,167
AAAAGCUCAGGAUAUACGGUCUGUUGUUGAGAAAUAUCGAAACAUGAGGAUCACCCAUGUAGAAGGGAGCGAAA,–,–,223,599
AAAAGUACAGGAUAUACAUGAGGAUCACCCAUGUAGAAAGGAAGUGUAAAAAAAAAGUGUAGAAGGGUGCAUGA,–,–,33.1,27.9
AAAAUCUAUUGAGGAUAUCGUUCUUAAAGAGAAUGAGAAGGCAAACAAUCAUGAGGACAUGAGGAUCACCCAUGUUGUGACCAU,19.9,10.3,–,–
AAAAUGUAAGGAUAUAGCCGGAACCCAGGGUUUGGACCCGGCUAGAAGGUACAUGAGGAUCACCCAUGUAAGAA,–,–,17.2,22.8
AAACAGUACGAGAAGGGCUACAUGAGGAUCACCCAUGUAGACGGUCGUGUGGCAGGAUAUCGAACGCACCCGAAACGGUGUGUU,–,–,5.07,7.03
AAACCGCUAGGAUAUACGAAAUAAAACUCUGUACUUGAGGUACAUGAGGAUCACCCAUGUAGAAGGAGCUCGGA,–,–,119,229
AAACGGAUCCGCGGUUGAUGCUAACUAGAAGGGCAGGUCACAUGAGGAUCACCCAUGUAGUAUAUGUAGGAUAUAGGAAGCGUG,140,26.9,–,–
AAAGAAACAGGAUAUGUAGGCUGCGACAUGAGGAUCACCCAUGUGUCGGUAUACAGUCCUAUAGAAGGGUUAUGAC,–,–,15.5,20.1
AAAGAGCAAGGAUAUACAUGAGGAUCACCCAUGUAGUACGUGAACCAGGUUUUCCUGAGUAGAAGGUGCAGACA,–,–,36,34.3
AAAGGAGGGAGGACCGUACAUGAGGAUCACCCAUGUAUAUCACAGGAUAUAGCAUGUUUAGGCAUCUAGAAGGGUGAUCGGUCA,186,37.7,–,–
AAAGUUGGUAGGCCCUCGGAACAUGAGGAUCACCCAUGUAAGGAGGAUAUGCCCGGUACCCGCUGGUAGAAGGCCUUAUAAGAA,–,–,7.46,23.5
AAAUAAAGGACUAAGGAUAUAUCACAUGAAACAUGAGGAUCACCCAUGUAAUAAUACAAAGGGUGAUAGAAGGUAGUCCACAAACA,55.7,20.5,–,–
AAAUAAAUGUAAGGAUAUCGGUUUCAGAGAACGCGAGAAGGUACAUGAGGAUCACCCAUGUUCCGUUGGGUUAACUUGAUCGCC,–,–,7.14,13.6
AAAUAGAUCCGAGGAUAUACAAUCCGGAAACGGUACAUGAGGAUCACCCAUGUAGAAGGCGGAUCUACAGGUACUAAAGUAAAA,–,–,10.8,10.8

Sequence,apparent Kd [1] [nM],apparent Kd [2] [nM],apparent Kd [3] [nM],apparent Kd [4] [nM]
AAAUCGAGUGUAGGAUAUGCACAGUUUGACCGUGCAGAAGGACACAUGAGGAUCACCCAUGUUAGCUCAUGGGCGGUGACUUAG,–,–,92.2,82.2
AAAUCUCAGAUAGGAUAUAUAGGAUAACUUAAGACCUAACAUGAGGAUCACCCAUGUGAUUAUUCGUAGAAGGAUCAUUGAACC,210,233,–,–
AAAUUAAGGAGAGGAUAUUGACAUGAGGAUCACCCAUGUAUUUGGGAGUGUUUACUGAAUUCUUACGAGAAGGCUUACGAAAUU,–,–,308,234
AAAUUGCUAGAGGAUAUCGGAUAGGAUCUAUCGCGAGAAGGUUGGACAUGAGGAUCACCCAUGUUCUGUUGGGA,–,–,24.4,26.1
AAAUUGUCAGGAUAUCCUGCUAUACGCAAUAUGUAUUCACGGGAGAAGGGACAUGAGGAUCACCCAUGUUUGAA,–,–,21.5,30
AAAUUUAACGAAGGAUAUGCUUACAUGAGGAUCACCCAUGUGUGCCUUGUGUUGCUGAUUAGGUUGCAGAAGGUCGUAUACAUA,–,–,124,684
AAAUUUAACGAAGGAUAUGGUUACAUGAGGAUCACCCAUGUAAUGGCUGUGAUAUUGAUUAAGUUCCAGAAGGUCGUAUACAUA,–,–,52.4,192
AAAUUUAACGAAGGAUAUGGUUACAUGAGGAUCACCCAUGUAAUGGUUGUGAUAUUGAUUAAGUUCCAGAAGGUCGUAUACAUA,–,–,97.8,279
AAAUUUUGUCAAGGAUAUGUAUAAUUGAGUUGAAAACAUGAGGAUCACCCAUGUAUAUGGUGGGAACAGAAGGUGAAUAAGUAA,–,–,195,151
AACAAACAUGAGGAUCACCCAUGUCAGGAUAUCGAAACAACAAACAACAAACAACAAACGAGAAGGGACAACAA,–,–,25.6,28.3
AACAAACAUGAGGAUCACCCAUGUCAGGAUAUGCAAACAACAAACAACAAACAACAAAGCAGAAGGGACAACAA,–,–,23.7,30.2
AACAAAGACACAGGAUAUCCACAAAUACAUGAGGAUCACCCAUGUUCGAAAGGAGAAGGGUGGCACCGGUACAAUCUGGUUAUC,275,89.3,–,–
AACACGUGAGGAUAUACAUGAGGAUCACCCAUGUUGGUACAAUCCUGUCCGACUAUCCGUAGAAGGCAUUGACU,–,–,38.7,–
AACAGCACAGGAUAUACAUGAGGAUCACCCAUGUGAGAAUUAAGUGGCGUACCACAAAGUAGAAGGGUGCUGGA,–,–,37.1,286
AACAGCUCGUCAGGAUAUAUAUACUUAUAUUGUAUUUAUGUACAUGAGGAUCACCCAUGUUGUUAGUAGAAGGGACGAGCUGAA,–,–,7.61,7.16
AACAGCUCGUCAGGAUAUAUUUUCCUUUUAUGUAUUUAUGUACAUGAGGAUCACCCAUGUUGAUAGUAGAAGGGACGAGCUGAA,–,–,13.8,34.4
AACAGUACAGGAUAUACAUGAGGAUCACCCAUGUGAUAUUUAAGUGGCGUACCACAAAGUAGAAGGGUACUGGA,–,–,21.9,85.6
AACAUGUCAGGAUAUAUGACAUGGCUCUUCGGAGCAAGCUCAUAGAAGGGACAUGAGGAUCACCCAUGUAGAGC,–,–,21.1,25.2
